Values joined by “and” are separate entries in the source; they are usually repeats but may differ in a detail not shown here. Equal values may be shown once.
Tests used:
Assay type in all cases: toxicity, cell-based
[1] = tested on: HEK-293T; experiment: Multiplex assay against HEK293T; conditions: human, 48 h, 10 µM, compound concentration 10 uM;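 as to Population Tubulin-Different-Phenotype (%): share of the cells with healthy nuclei that show this phenotype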
Procedure, shortened: (§1)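 Cells stained live at seeding with Hoechst33342, BioTracker Green Microtubule Cytoskeleton Dye, MitoTracker Red and Annexin V Alexa Fluor 680 were imaged on a CQ1 microscope at 37°C and 5% CO2 after compound addition. Their classification by CellPathfinder machine-learning gating ran from Hoechst high-intensity objects versus normal cells, to healthy, pyknosed or fragmented nuclei among normal cells, to mitotic or apoptotic among pyknosed cells. Tubulin, mitochondrial-mass and membrane-permeability phenotypes are per cents of healthy-nucleus cells.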

[2] = tested on: U2OS; experiment: Multiplex assay against U2OS; conditions: human, 10 µM, compound concentration 10 uM; procedure, shortened: as §1
[3] = tested on: HEK-293T; experiment: Incucyte cell viability with HEK293T; conditions: human, 10 µM, compound concentration 10 uM; also: filed as whole numbers so only -1 and 0 and 1 occur
[4] = tested on: Fibroblast; experiment: Incucyte cell viability with human fibroblast; conditions: 10 µM, compound concentration 10 uM; also: filed as whole numbers so only -1 and 0 and 1 occur
[5] = tested on: U2OS; experiment: Incucyte cell viability with U2OS; conditions: human, 10 µM, compound concentration 10 uM; also: filed as whole numbers so only -1 and 0 and 1 occur
[6] = 6 h, replicate number 1, timepoint 6 hours
[7] = 12 h, replicate number 1, timepoint 12 hours
[8] = 18 h, replicate number 1, timepoint 18 hours
[9] = 24 h, replicate number 1, timepoint 24 hours

With C1=N/C2=N/c3ccc(OCCN4CCCC4)c(c3)COC/C=C\COCc3cccc(c3)C(=C1)N2 the “Population Pyknosed Nuclei (%)” value ([1]; replicate 1) was 62%, the “Population Tubulin-Different-Phenotype (%)” value ([1]; replicate 1) was 0% and the “Total Cell Count” value ([1]; replicate 1) was 253. The “Population Fragmented Nuclei (%)” value ([1]; replicate 2) was 17%, the “Population Healthy Nuclei (%)” value ([1]; replicate 2) was 18% and the “Population Hoechst High Intensity Objects (%)” value ([1]; replicate 2) was 15%. For the same compound, the “Population Membrane Permeable-Phenotype (%)” value ([1]; replicate 2) was 3%, the “Population Mitochondria Different-Phenotype (%)” value ([1]; replicate 2) was 81% and the “Population Normal (%)” value ([1]; replicate 2) was 84%. For the same compound, the “Population Pyknosed Nuclei (%)” value ([1]; replicate 2) was 64%, the “Population Tubulin-Different-Phenotype (%)” value ([1]; replicate 2) was 96% and the “Total Cell Count” value ([1]; replicate 2) was 212. The “Population Apoptotic (%)” value ([2]; 12 h, replicate 1) was 87% and 88% and 55%, the “Population Fragmented Nuclei (%)” value ([2]; 12 h, replicate 1) was 35% and 19% and 20% and the “Population Hoechst High Intensity Objects (%)” value ([2]; 12 h, replicate 1) was 6% and 13%. For the same compound, the “Population Normal (%)” value ([2]; 12 h, replicate 1) was 93% and 86%, the “Population Pyknosed Nuclei (%)” value ([2]; 12 h, replicate 1) was 44% and 67% and 25% and the “Population Tubulin-Different-Phenotype (%)” value ([2]; 12 h, replicate 1) was 94% and 60%. For the same compound, the “Total Cell Count” value ([2]; 12 h, replicate 1) was 194 and 177 and 149, the “Population Apoptotic (%)” value ([2]; 12 h, replicate 2) was 90% and 68% and the “Population Fragmented Nuclei (%)” value ([2]; 12 h, replicate 2) was 53% and 29%. For the same compound, the “Population Hoechst High Intensity Objects (%)” value ([2]; 12 h, replicate 2) was 16% and 10% and 7%, the “Population Normal (%)” value ([2]; 12 h, replicate 2) was 83% and 89% and 92% and the “Population Pyknosed Nuclei (%)” value ([2]; 12 h, replicate 2) was 27% and 53% and 22%. The “Population Tubulin-Different-Phenotype (%)” value ([2]; 12 h, replicate 2) was 55% and 100% and 43%, the “Total Cell Count” value ([2]; 12 h, replicate 2) was 154 and 71 and 158 and the “Population Apoptotic (%)” value ([2]; 24 h, replicate 1) was 98% and 82%. The “Population Fragmented Nuclei (%)” value ([2]; 24 h, replicate 1) was 23% and 31% and 11%, the “Population Hoechst High Intensity Objects (%)” value ([2]; 24 h, replicate 1) was 14% and 15% and the “Population Mitochondria Different-Phenotype (%)” value ([2]; 24 h, replicate 1) was 100% and 88% and 63%. For the same compound, the “Population Normal (%)” value ([2]; 24 h, replicate 1) was 85% and 84%, the “Population Pyknosed Nuclei (%)” value ([2]; 24 h, replicate 1) was 75% and 54% and 32% and the “Population Tubulin-Different-Phenotype (%)” value ([2]; 24 h, replicate 1) was 100% and 88% and 69%. The “Total Cell Count” value ([2]; 24 h, replicate 1) was 179 and 191 and 200, the “Population Apoptotic (%)” value ([2]; 24 h, replicate 2) was 100% and 96% and 88% and the “Population Membrane Permeable-Phenotype (%)” value ([2]; 24 h, replicate 2) was 50% and 81% and 33%. For the same compound, the “Population Mitochondria Different-Phenotype (%)” value ([2]; 24 h, replicate 2) was 20% and 57%, the “Population Mitotic Cells (%)” value ([2]; 24 h, replicate 2) was 0% and 3% and 11% and the “Population Normal (%)” value ([2]; 24 h, replicate 2) was 83% and 67% and 90%. The “Population Tubulin-Different-Phenotype (%)” value ([2]; 24 h, replicate 2) was 40% and 61%, the “Total Cell Count” value ([2]; 24 h, replicate 2) was 154 and 69 and 193 and the “Population Apoptotic (%)” value ([2]; 48 h, replicate 1) was 100%. For the same compound, the “Population Fragmented Nuclei (%)” value ([2]; 48 h, replicate 1) was 28%, the “Population Healthy Nuclei (%)” value ([2]; 48 h, replicate 1) was 1% and the “Population Hoechst High Intensity Objects (%)” value ([2]; 48 h, replicate 1) was 16%. The “Population Membrane Permeable-Phenotype (%)” value ([2]; 48 h, replicate 1) was 100%, the “Population Mitochondria Different-Phenotype (%)” value ([2]; 48 h, replicate 1) was 100% and the “Population Mitotic Cells (%)” value ([2]; 48 h, replicate 1) was 0%. For the same compound, the “Population Normal (%)” value ([2]; 48 h, replicate 1) was 83%, the “Population Pyknosed Nuclei (%)” value ([2]; 48 h, replicate 1) was 70% and the “Population Tubulin-Different-Phenotype (%)” value ([2]; 48 h, replicate 1) was 100%. For the same compound, the “Total Cell Count” value ([2]; 48 h, replicate 1) was 162, the “Population Fragmented Nuclei (%)” value ([2]; 48 h, replicate 2) was 19% and the “Population Healthy Nuclei (%)” value ([2]; 48 h, replicate 2) was 33%. For the same compound, the “Population Hoechst High Intensity Objects (%)” value ([2]; 48 h, replicate 2) was 37%, the “Population Membrane Permeable-Phenotype (%)” value ([2]; 48 h, replicate 2) was 92% and the “Population Mitochondria Different-Phenotype (%)” value ([2]; 48 h, replicate 2) was 92%. The “Population Normal (%)” value ([2]; 48 h, replicate 2) was 62%, the “Population Pyknosed Nuclei (%)” value ([2]; 48 h, replicate 2) was 47% and the “Population Tubulin-Different-Phenotype (%)” value ([2]; 48 h, replicate 2) was 92%. For the same compound, the “Total Cell Count” value ([2]; 48 h, replicate 2) was 70, the “Growth Rate” value [3, 6] was 0 and the “Growth Rate” value [3, 7] was 0. For the same compound, the “Growth Rate” value [3, 8] was 0, the “Growth Rate” value [3, 9] was 0 and the “Growth Rate” value [4, 6] was 0. For the same compound, the “Growth Rate” value [4, 7] was 0, the “Growth Rate” value [4, 8] was 0 and the “Growth Rate” value [4, 9] was 0. For the same compound, the “Growth Rate” value ([5]; 0 h, replicate number 1, timepoint 0 hours) was 0, the “Growth Rate” value [5, 6] was 0 and the “Growth Rate” value [5, 7] was 0. For the same compound, the “Growth Rate” value [5, 8] was 0 and the “Growth Rate” value [5, 9] was 0.

Reference: ChEMBL document CHEMBL4689842, “EUbOPEN Chemogenomics Library wave 1” (2021)
